Published values of several laboratories.
MET: Hepatocyte growth factor receptor (MET, Homo sapiens, UniProt P08581)
MET M1250T: Hepatocyte growth factor receptor (MET, Homo sapiens, UniProt P08581, M1250T)
MET Y1235D: Hepatocyte growth factor receptor (MET, Homo sapiens, UniProt P08581, Y1235D)

With `O=c1[nH]c2ccccc2n1C1CCN(Cc2ccc(-c3[nH]c4cc5ncnc5cc4nc3-c3ccccc3)cc2)CC1` the remaining signal was 102% (MET; cell-free assay; 0.5 µM).
`C#Cc1n[nH]c2c(-c3cn(C(C)c4ccccn4)c(=O)[nH]c3=O)cc(F)cc12` (stereo not shown) gave an inhibition of 100% (Hepatocyte growth factor receptor (MET, Homo sapiens, UniProt P08581, D1228H); enzyme activity, inhibitor; 1 µM).
With `Cn1cc(-c2cccc(N3CCc4c(sc5c4CC(C)(C)C5)C3=O)c2CO)cc(Nc2ccncn2)c1=O` the inhibition was 5% (MET M1250T; enzyme activity, inhibitor; 1 µM).
For `COc1ncccc1-c1cnn2ccc(N3CCN(C(=O)OC(C)C)CC3)nc12`, the remaining binding was 88% (MET; binding, competition with immobilised ligand; 1 µM).
`N#CC1(c2ccccn2)CCN(Cc2cc(C(=O)O)c(=O)n3ccccc23)CC1` gave a remaining binding of 99% (MET Y1235D; cell-free assay, competition with immobilised ligand; 1 µM).
For `Cc1nn(C)cc1-c1nc2c(N3CCN(Cc4ccc(Cl)cc4)CC3)c(Cl)cnc2[nH]1`, the remaining binding was 83% (MET; binding, competition with immobilised ligand; 1 µM).
`Nc1ncc(-c2nc(N3CCOCC3)nc(N3CCOCC3)n2)c(C(F)F)n1` gave a remaining binding of 92% (MET Y1235D; cell-free assay, competition with immobilised ligand; 10 µM).
The remaining binding of `Cn1cncc1[C@](O)(COc1ccc(C#N)cc1-c1ccc(OC(F)(F)F)cc1)c1ccc(C#N)cc1` is reported as 100% (MET M1250T; cell-free assay, competition with immobilised ligand; 1 µM).
`Cn1cc(-c2cc(F)cc(N3CCn4c(cc5c4CCCC5)C3=O)c2CO)cc(Nc2ccc(N3CCN(C4COC4)CC3)cn2)c1=O` gave an inhibition of 15% (MET; enzyme activity, inhibitor; 0.1 µM).
For `CC(C)(C)c1cc(C=C(C#N)C#N)cc(Br)c1O`, the remaining activity was 111% (MET; enzyme activity, inhibitor; 0.5 µM).
